Only some compounds are listed: those with a hit (about 4% of all), similar ones and a draw of the others.
ABHD5-PLIN5 inh = ABHD5-PLIN5 protein interaction inhibition | Split G. princeps luciferase complementation, luminescence, 4 h | inhibition, % at 4 µM | 360,000 compounds, 0.78% hits | AID 602281;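 active = inhibition above the mean inhibition across every tested compound plus 3 SD, cut at about 22% in these data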;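 also: 0% = DMSO only wells and the 100% control is not disclosed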
Target sequence (Q00G26 whole entry, looked up): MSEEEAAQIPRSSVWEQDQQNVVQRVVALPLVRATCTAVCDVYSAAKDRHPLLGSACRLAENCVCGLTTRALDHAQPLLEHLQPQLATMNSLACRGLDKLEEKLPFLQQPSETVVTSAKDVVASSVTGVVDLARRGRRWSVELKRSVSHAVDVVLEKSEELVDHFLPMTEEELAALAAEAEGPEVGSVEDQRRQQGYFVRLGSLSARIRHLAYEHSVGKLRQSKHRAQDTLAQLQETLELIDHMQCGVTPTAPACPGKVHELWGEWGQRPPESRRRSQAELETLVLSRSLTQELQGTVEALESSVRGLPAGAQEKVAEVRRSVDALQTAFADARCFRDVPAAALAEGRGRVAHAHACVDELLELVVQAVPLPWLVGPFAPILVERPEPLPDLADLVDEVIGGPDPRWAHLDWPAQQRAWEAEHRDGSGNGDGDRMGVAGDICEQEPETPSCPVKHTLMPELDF
Target sequence (Q8WTS1 whole entry, looked up): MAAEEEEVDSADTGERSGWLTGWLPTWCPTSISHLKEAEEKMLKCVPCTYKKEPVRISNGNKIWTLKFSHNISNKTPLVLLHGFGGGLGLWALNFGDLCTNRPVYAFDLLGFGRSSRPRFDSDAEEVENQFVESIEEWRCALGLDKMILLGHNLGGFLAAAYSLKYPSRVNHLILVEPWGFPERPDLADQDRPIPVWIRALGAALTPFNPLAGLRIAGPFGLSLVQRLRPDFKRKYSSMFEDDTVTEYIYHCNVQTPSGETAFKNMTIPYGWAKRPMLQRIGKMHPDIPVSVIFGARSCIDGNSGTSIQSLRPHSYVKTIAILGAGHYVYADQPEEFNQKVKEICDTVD
Granule exo inh = blocks lytic granule exocytosis; TALL-104 LAMP-1 surface exposure, flow cytometry; cells stimulated with thapsigargin and PMA; inhibition, % at 10 µM; 360,000 compounds, 0.66% hits; AID 651702;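 active = inhibition above about 55%, limit read from the data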
UPR CHOP act = apoptotic UPR (CHOP) activation | 330,000 compounds, 0.34% hits | activation, % at 10 µM | AID 449763 | CHO-CHOP luciferase reporter, luminescence; percent of tunicamycin response over DMSO baseline;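 active = at 10 µM dose, activation of 40% or more, normalized to positive control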;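 also: 100% = tunicamycin at 10 µg/mL and 0% = DMSO alone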
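System: CHO-CHOP luciferase reporter cell line; amount: 500 cells/well; buffer or medium: F12 medium containing 10% fetal bovine serum; incubation: 6 h compound exposure at 37 °C after overnight seeding; measured by: luciferase luminescence after 10 min with Steady-Glo reagent; evaluation: % reporter activation, DMSO baseline versus tunicamycin full activation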
UPR XBP1 act = activators of adaptive arm of unfolded protein response (XBP1) | AID 463104 | CHO-XBP1 luciferase reporter, IRE1-XBP1 UPR activation, luminescence; percent of tunicamycin response, DMSO as zero | 330,000 compounds, 0.33% hits | activation, % at 20 µM;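 active = versus positive control, 20 µM dose yields 30% or more activation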;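 also: 100% = tunicamycin at 10 µg/mL and 0% = DMSO only wells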
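Assay system: CHO-XBP1 luciferase reporter cells; Schedule: 6 h treatment, 37 °C; Detection: glow luminescence from Steady-Glo reagent; Benchmarks: high control tunicamycin 10 µg/mL final, low control DMSO vehicle only.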
Mdm2 MdmX PPI = human Mdm2/MdmX binding inhibition; O15151+Q00987; SaOS-2 split-luciferase Mdm2/MdmX complementation, luminescence; 330,000 compounds, 3% hits; AID 485346; inhibition, % at 8 µM;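 active = inhibition of at least 50% at 8 µM in the primary screen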
ABHD5-PLIN5 conf = confirmation of human ABHD5-PLIN5 interaction inhibitors; shares compounds with ABHD5-PLIN5 inh; biochemical ABHD5-PLIN5 interaction, luminescence; inhibition, % at 4 µM; 2,200 compounds, 67% hits; AID 651612; in the data active = inhibition above about 23%;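 also: 0% = DMSO vehicle wells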
HNF4 split-luc = HNF4 split-luciferase signal hit, counter-screen. shares compounds with ABHD5-PLIN5 inh. inhibition, % at 4 µM. HNF4 dimerization, luminescence, biochemical. AID 651674. 2,200 compounds, 77% hits;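 active = mean inhibition across replicate wells exceeding the computed hit threshold, cut at about 13% in these data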;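 also: light from luciferase halves that rejoin when HNF4 fusion proteins dimerize; 0% = DMSO only wells and the 100% control is not given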
Granule exo CP1 = lytic granule exocytosis inhibition. TALL-104 cells, LAMP-1 externalization, flow cytometry; stimulated with PMA plus thapsigargin. 1,500 compounds, 11% hits. shares compounds with Granule exo inh. AID 651954. inhibition, % at 10 µM; in the data active = inhibition above about 60%;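 also: 0% = stimulated vehicle wells and 100% = unstimulated wells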
Numbers without * were called inactive; · = no result given.

SMILES	ABHD5-PLIN5 inh	Granule exo inh	UPR CHOP act	UPR XBP1 act	Mdm2 MdmX PPI	ABHD5-PLIN5 conf	HNF4 split-luc	Granule exo CP1
COc1ccc(Cl)cc1NC(=O)C1CCN(C(=O)Nc2ccccc2)CC1	6	0	0	-3	-22	·	·	·
Cc1cc(NC(=O)CSc2nc3sc4c(c3c(=O)n2C)CCCC4)no1	4	-2	0	-1	11	·	·	·
Cc1cc(N2CCN(c3ncccn3)CC2)nc2c(C)cccc12	-1	72*	4	-5	-25	·	·	-14
CCN(C(=O)COC(=O)c1ccc(O)cc1)c1cccc2ccccc12	0	-4	0	0	-17	·	·	·
CCOC(=O)C1CCN(Cc2cc(Cl)c3ccccc3c2O)CC1	66*	78*	1	2	12	20	55*	0
CC1=C(C)CS(=O)N(S(=O)(=O)c2ccc(Cl)cc2)C1 (configuration not stated)	80*	64*	3	0	4	93*	109*	94*
COc1ccc(C(=O)Nc2c(C(C)(C)C)nn(C)c2C(C)(C)C)cc1	0	0	0	-3	-13	·	·	·
CCCNC(=O)Cn1sc2nc(C)cc(C)c2c1=O	45*	58*	3	1	9	30*	107*	103*
O=C(CC(Sc1ccc(Br)cc1)C(=O)O)c1ccc(F)cc1 (configuration not stated)	66*	69*	-2	0	-1	42*	80*	-13
COc1ccccc1-c1nnc(SCC(=O)Nc2nc(-c3ccccc3)cs2)n1C	2	1	2	-1	21	·	·	·
COc1ccc(CN2CCCN(C)CC2)c(OC)c1C	-9	-4	1	0	-30	·	·	·
COc1ccc(C(=O)/C=C2\C(=O)Nc3ccc(Br)cc32)cc1	85*	82*	·	·	·	97*	91*	40
Cc1cc(CNC(=O)C2CCC(=O)N(CCc3cccc(F)c3)C2)on1 (configuration not stated)	1	-10	1	-2	0	·	·	·
OCCNc1nc(N2CCCCC2)nc2ccccc12	2	-1	1	1	4	·	·	·
CCOc1ccc(S(=O)(=O)N2CCCC(C(=O)Nc3cccc(C)c3)C2)cc1 (configuration not stated)	-14	63*	1	0	33	·	·	-13
Cc1ccc(/C=C/C(=O)N2CCN(S(=O)(=O)/C=C/c3ccccc3)CC2)o1	-2	4	0	-1	-24	·	·	·
CCN(CC)CCC(=O)N1C/C(=C/c2ccccc2)C(=O)/C(=C\c2ccccc2)C1	97*	79*	·	·	·	102*	103*	30
Cc1cc2oc(=O)cc(CN(C)Cc3ccccc3Cl)c2cc1C	-6	96*	3	6	-12	·	·	0
O=C(Nc1ccc(F)cc1F)Nc1ccc(F)cc1F	-11	-5	4	5	-16	·	·	·
COc1ccc(-n2sc3ccccc3c2=O)cc1	76*	84*	·	·	·	81*	120*	100*
CCCCNc1nc2ccccc2n1CC(=O)Nc1ccc2c(c1)OCCO2	·	·	1	2	11	·	·	·
Cc1ccc2nc3c(c(C(=O)O)c2c1)CCC3	-2	-2	-1	-3	-16	·	·	·
C#CCOCCOCCOCCNc1nc(N2CCOCC2)nc(N2CCN(C(=O)CCCCCCCCCCNC(=O)[C@H]([C@@H](C)CC)n3cc(CCCCN=C(N)N)nn3)CC2)n1	34*	-1	0	0	20	3	0	·
Cc1ccc(S(=O)(=O)N2CCN(C(=O)COC(=O)/C=C/c3ccccc3F)CC2)c(C)c1	-7	-9	3	0	5	·	·	·
O=C(O)/C=C/C(=O)c1c(-c2ccccc2)[nH]c2ccccc12	62*	3	1	-6	23	96*	94*	·
SMILES	ABHD5-PLIN5 inh	Granule exo inh	UPR CHOP act	UPR XBP1 act	Mdm2 MdmX PPI	ABHD5-PLIN5 conf	HNF4 split-luc	Granule exo CP1
Cc1ccc(-n2cc(-c3ccccc3)c3c(N4CCN(C)CC4)ncnc32)cc1	24*	69*	3	3	37	11	1	7
CC(=O)Nc1ccc(S(=O)(=O)N2c3ccc(F)cc3CCC2C)cc1 (configuration not stated)	27*	0	1	3	49	46*	5	·
CSCCC(c1nc2ccccc2[nH]1)n1c(=O)c(-c2ccco2)nc2ccccc21 (configuration not stated)	34*	-2	·	·	·	34*	40*	·
CCCCC[C@@H](/C=C/C1C(=O)C=C[C@H]1C/C=C\CCCC(=O)OC)OC(C)=O (some centres not stated)	28*	15	·	·	·	42*	63*	·
C=CCn1c2ccccc2c(=O)c2cc(C#Cc3cc(OC)cc(OC)c3)ccc21	-5	3	2	5	25	·	·	·
Cc1cc(Br)cn2c(Cc3cccc(Cl)c3)c(-c3ccco3)nc12	28*	56*	·	·	·	28*	40*	22
Cc1cc(NC(=O)CCCS(=O)(=O)c2nc(-c3cccs3)cc(C(F)(F)F)n2)no1	47*	61*	-1	-9	-6	74*	100*	18
Cc1ccc(OCc2nc3ccccc3n2C(C)C(=O)Nc2c(C)cccc2C)cc1 (configuration not stated)	1	-3	·	·	·	·	·	·
Clc1ccc(C2Nc3cccc4cccc(c34)N2)cc1Cl	-1	20	4	4	20	·	·	·
COc1cnc(-c2ccccn2)nc1Oc1ccccc1	-2	-4	-1	0	-11	·	·	·
CCOC(=O)c1c(CSc2ccccc2)n(C)c2cc(Br)c(O)c(CN(C)C)c12	7	73*	4	2	23	·	·	107*
CCOc1ccc(N2C(=O)c3ccccc3C2O)cc1 (configuration not stated)	0	2	4	0	-82	·	·	·
Cc1ccc(-c2csc(NC(=O)Cc3ccc(F)cc3)n2)o1	30*	75*	1	-2	-28	60*	94*	-13
COc1ccccc1CNc1nc(NCc2ccc3occc3c2)c2sccc2n1	24*	93*	·	·	·	8	16*	90*

Bioassay records from PubChem BioAssay.
